What all share (test): MIC
Common to all, as to format: cell-based
Common to all, as to settings: broth microdilution, 37 °C, 24 h
A general note: Dilution methods test growth across graded concentrations, often in twofold steps.

Experiment [1] deals with A. baumannii ATCC 19606. In outline:
(§1)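 Strains were kept in TSB with 25% glycerol at −70 °C and grown aerobically on nutrient agar at 37 °C for 24 h. For MIC, test compound was diluted twofold (1–256 µg/mL) and ~10^6 cells/mL were added, followed by 37 °C for 24 h. MIC was read visually as 99% growth inhibition, with gentamycin as control. For MBC, non-turbid wells were plated on Mueller–Hinton agar for 24 h at 37 °C; MBC was the lowest concentration giving no colonies.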

The subject of experiment [2] is S. aureus ATCC 29213. In outline:
as §1

Experiment [3] relates to P. aeruginosa ATCC 27853. In outline:
as §1

With Gentamycin, the MIC – broadly, the smallest concentration in the dilution series that meets the test's criterion for growth inhibition – in experiment [1] was 4 mg/L; in experiment [2], 1 mg/L; in experiment [3], 2 mg/L.

The values above are taken from publication PMC12480717 (Scientific Reports, 2025).
